Experimental data published in PMC5033715 (International journal of toxicology, 2016).
Values joined by “and” are separate entries in the source; they are usually repeats but may differ in a detail not shown here. Equal values may be shown once. “Also recorded” adds a separate entry of the source. Read-outs that look alike come from different tables or passages of the source. Marks after values point to notes of the source that are not given here.

Tests used:
LANCL2 = details: cited from earlier work
[1] = Pharmacokinetic experiment, single 80 mg/kg oral dose, plasma LC-MS/MS; format: in vivo, rat; details: for Geometric mean of plasma concentration (95% lower and upper confidence limits) / Plasma concentration, Median (minimum; maximum): n=3
Outline: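 Adult male Sprague-Dawley rats with indwelling jugular catheters, caged singly and acclimated 5 days, were fasted 12 h and given 80 mg/kg by oral gavage. Catheter blood was drawn at 0.5–48 hr, at least 3 rats per time point. EDTA plasma was acetonitrile-extracted with reserpine internal standard and assayed by LC-MS/MS (C18, duplicates; LLOQ 0.2 ng/ml). Median concentrations gave kel, Vd, Cl and T½. Cmax and Tmax were read from the curve, and ka from a one-compartment fit.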

[2] = Solubility for intravenous administration; format: physicochemical; details: at concentrations required for IV administration of the test dose
[3] = system: adult Sprague Dawley male rats; test: Repeated dose study; format: in vivo, rat; details: 80 mg/kg/day for 14 days; days 4, 8, 14, 21
[4] = system: adult Sprague Dawley male rats; test: Repeated dose study; format: in vivo, rat; details: 80 mg/kg/day over 14 days
[5] = Blood concentrations after single high dose; format: in vivo, rat
[6] = system: adult Sprague Dawley male rats; test: Single dose study; format: in vivo, rat; details: for tBILI, mean plasma: control 0.10; for ALT, mean plasma: control 39; for AST, mean plasma: control 69; for ALP, mean plasma: control 300
Outline: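 After a 12 h fast, rats received vehicle or one 500 mg/kg oral gavage. Separate satellite rats (3 treated, 4 control per time point) were euthanized with intraperitoneal pentobarbital 200 mg/kg at 2, 4, 8 and 14 days. Blood was run through a haematology and chemistry panel including ALT, AST, bilirubin, glucose, BUN, creatinine, electrolytes, cholesterol and proteins; group means are reported.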

[7] = system: adult Sprague Dawley male rats; test: Single dose study; format: in vivo, rat
Outline: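 Rats were fasted 12 h, then given one oral gavage of vehicle or 500 mg/kg as a 100 mg/mL suspension; n=10. The functional observational battery was scored at baseline (day −3 or −4), 4 h, and days 1, 7 and 14. Quantal and categorical endpoints were compared by Fisher's exact test. Continuous endpoints (body weight, grip strength and others) were analysed by mixed model with rat as random effect, giving least-squares means per time point.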

mouse models of colitis = details: cited from earlier work
[8] = system: adult Sprague Dawley male rats; test: Repeated dose study; format: in vivo, rat; details: for O_REAR (rears during observation period), least squares means (95% confidence interval): 80 mg/kg/day
Outline: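 Male Sprague-Dawley rats (200–250 g) were housed 2 per cage on a reverse light cycle and fasted 12 h before dosing. They received vehicle or 80 mg/kg (20 mg/mL suspension) by oral gavage daily for 14 days, then 7 drug-free days; n=10, 8 at day 21. FOB ran at baseline (day −3/−4) and days 3, 7, 14 and 21. It covered quantal/categorical endpoints (Mantel-Haenszel chi-square, 2 blocks) and continuous endpoints (weight, temperature, rotarod, grip, foot splay) as mixed-model least-squares means.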

[9] = system: adult Sprague Dawley male rats; test: Single dose study; format: in vivo, rat; details: single oral 500 mg/kg; 2, 4, 8 or 14 days post-dosing
Outline: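 Satellite rats given vehicle or a single 500 mg/kg oral dose were euthanized (pentobarbital 200 mg/kg ip) at 2, 4, 8 and 14 days. Brain, kidney, liver, adrenal, testes, stomach, intestines, duodenum, pancreas, heart, lungs, spleen, thymus and rib were sectioned at 5 μm and H&E stained, n=3. A board-certified veterinary pathologist examined them unblinded by light microscopy.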

[10] = Day 2 after single oral 500 mg/kg
[11] = Day 4 after single oral 500 mg/kg
[12] = Day 8 after single oral 500 mg/kg
[13] = Day 14 after single oral 500 mg/kg

Compound: CC1=CC(=O)CC(C)(C)[C@@]1(O)/C=C/C(C)=C\C(=O)O [Abscisic acid]
- LANCL2 binding (LANCL2; leads to elevation of intracellular cAMP, activation of PKA): binds to LANCL2

Compound: O=C(c1cccc(-c2nc3ccccc3[nH]2)n1)N1CCN(C(=O)c2cccc(-c3nc4ccccc4[nH]3)n2)CC1 [BT-11, piperazine-1,4-diylbis((6-(1H-benzo[d]imidazo-2-y)pyridin-2-yl)methanone)]
- time to steady state (97% level) after repeated dosing ([1]; 5 × T ½, assuming single-compartment, dose-independent pharmacokinetics): approximately 15 hr
- Geometric mean of plasma concentration (95% lower and upper confidence limits) ([1]; 0.5 hr after 80 mg/kg oral): 14.60 (2.94; 72.53) ng/ml
- Plasma concentration, Median (minimum; maximum) ([1]; 0.5 hr after 80 mg/kg oral): 12.18 (8.55; 29.89) ng/ml
- Geometric mean of plasma concentration (95% lower and upper confidence limits) ([1]; 1 hr after 80 mg/kg oral): 23.99 (4.66; 123.40) ng/ml
- Plasma concentration, Median (minimum; maximum) ([1]; 1 hr after 80 mg/kg oral): 20.95 (13.42; 49.11) ng/ml
- Geometric mean of plasma concentration (95% lower and upper confidence limits) ([1]; 2 hr after 80 mg/kg oral): 19.65 (4.28; 90.23) ng/ml
- Plasma concentration, Median (minimum; maximum) ([1]; 2 hr after 80 mg/kg oral): 16.88 (11.65; 38.62) ng/ml
- Geometric mean of plasma concentration (95% lower and upper confidence limits) ([1]; 4 hr after 80 mg/kg oral): 8.24 (1.89; 35.94) ng/ml
- Plasma concentration, Median (minimum; maximum) ([1]; 4 hr after 80 mg/kg oral): 11.07 (4.16; 12.14) ng/ml
- Geometric mean of plasma concentration (95% lower and upper confidence limits) ([1]; 8 hr after 80 mg/kg oral): 5.24 (2.16; 12.73) ng/ml
- Plasma concentration, Median (minimum; maximum) ([1]; 8 hr after 80 mg/kg oral): 4.33 (4.20; 7.91) ng/ml
- Geometric mean of plasma concentration (95% lower and upper confidence limits) ([1]; 12 hr after 80 mg/kg oral): 1.84 (1.39; 2.45) ng/ml
- Plasma concentration, Median (minimum; maximum) ([1]; 12 hr after 80 mg/kg oral): 1.83 (1.65; 2.07) ng/ml
- Geometric mean of plasma concentration (95% lower and upper confidence limits) ([1]; 16 hr after 80 mg/kg oral): 2.31 (0.12; 44.19) ng/ml
- Plasma concentration, Median (minimum; maximum) ([1]; 16 hr after 80 mg/kg oral): 1.40 (0.99; 8.98) ng/ml
- Geometric mean of plasma concentration (95% lower and upper confidence limits) ([1]; 20 hr after 80 mg/kg oral): 1.06 (0.29; 3.90) ng/ml
- Plasma concentration, Median (minimum; maximum) ([1]; 20 hr after 80 mg/kg oral): 1.39 (0.58; 1.49) ng/ml
- Geometric mean of plasma concentration (95% lower and upper confidence limits) ([1]; 24 hr after 80 mg/kg oral): 0.95 (0.04; 21.25) ng/ml
- Plasma concentration, Median (minimum; maximum) ([1]; 24 hr after 80 mg/kg oral): 1.01 (0.26; 3.22) ng/ml
- Geometric mean of plasma concentration (95% lower and upper confidence limits) ([1]; 48 hr after 80 mg/kg oral): 1.57 (0.47; 5.31) ng/ml
- Plasma concentration, Median (minimum; maximum) ([1]; 48 hr after 80 mg/kg oral): 1.90 (0.90; 2.27) ng/ml
- Cmax (maximal concentration) ([1]; single 80 mg/kg oral, estimated from graph of median plasma concentrations): 21 ng/mL
- Half-life (T ½) ([1]; single 80 mg/kg oral, median values 0.5-8 hr, 80 mg/kg): 3 h
- solubility [2]: too insoluble to administer by the intravenous route; also recorded: relatively insoluble; also recorded: insufficiently soluble to be given IV
- clinical pathological examination of blood samples, control vs test [3]: did not reveal any clinical or statistical differences
- histopathologic evidence of toxic injury [4]: no histopathologic evidence of toxic injury
- blood concentration, individual samples ([5]; 2 hr after 500 mg/kg oral): 32 ng/mL and 3.1 ng/mL and 13 ng/mL
- blood concentration, individual samples ([5]; 4 hr after 500 mg/kg oral): 17 ng/mL and 15 ng/mL and 6.7 ng/mL
- blood concentration, individual samples ([5]; 22 hr after 500 mg/kg oral): 3.0 ng/mL and 9.6 ng/mL and 3.3 ng/mL
- tBILI, mean plasma [6, 10]: 0.20^a mg/dL
- ALT, mean plasma [6, 10]: 126^a IU/L
- AST, mean plasma [6, 10]: 269^a IU/L
- ALP, mean plasma [6, 10]: 376^a IU/L
- tBILI, mean plasma [6, 11]: 0.23^a mg/dL
- ALT, mean plasma [6, 11]: 52^a IU/L
- AST, mean plasma [6, 11]: 106^a IU/L
- ALP, mean plasma [6, 11]: 294^a IU/L
- tBILI, mean plasma [6, 12]: 0.13 ^a mg/dL
- ALT, mean plasma [6, 12]: 53^a IU/L
- AST, mean plasma [6, 12]: 80^a IU/L
- ALP, mean plasma [6, 12]: 288 ^a IU/L
- tBILI, mean plasma [6, 13]: 0.10^a mg/dL
- ALT, mean plasma [6, 13]: 41^a IU/L
- AST, mean plasma [6, 13]: 67^a IU/L
- ALP, mean plasma [6, 13]: 265^a IU/L
- weight difference vs control ([7]; 14 days after single 500 mg/kg bolus dose): < 4%
- hind grip strength, least squares mean ([7]; day 1 after single oral 500 mg/kg, control 0.46, p=0.0272): 0.40
- weight, least squares mean ([7]; day 14 after single oral 500 mg/kg, control 264.46, p=0.0006): 254.71
- FOB quantal endpoints, treated vs control ([7]; single oral 500 mg/kg): no differences
- behavioral evidence of detrimental effects ([7]; single oral 500 mg/kg, 2 weeks observation): No obvious behavioral evidence of detrimental effects
- FOB categorical endpoints, treated vs control ([7]; single oral 500 mg/kg, time points beyond baseline): did not differ
- tolerability ([7]; single oral bolus of 500 mg/kg): well-tolerated
- LANCL2 binding (LANCL2): binds LANCL2
- inflammatory F4/80+ CD11b+ macrophages and effector Th1 cells in the gut mucosa (mouse models of colitis; 3 mouse models of colitis): decreased numbers
- lowest dose with therapeutic efficacy (mouse models of colitis; 3 validated mouse models of colitis): 8 mg/kg/day
- Th1 cells and Th17 cells in the spleen and MLN (mouse models of colitis; mouse colitis): decreased the levels
- colonic expression of IL-10 and LANCL2 (mouse models of colitis; oral, dose-dependent): up-regulated
- colonic expression of TNFα (mouse models of colitis; oral, dose-dependent): down-regulated
- reduction in gut inflammation (mouse models of colitis; oral, mice, 3 mouse models of colitis/IBD): 90%
- lowest (minimal) efficacious dose (mouse models of colitis; oral, mice): 8 mg/kg
- reduction of colonic lesions (mouse models of colitis; oral, mice, doses 80 mg/kg and as low as 8 mg/kg): 4 X
- FOB quantal endpoints, treated vs control ([8]; 80 mg/kg/day oral for 14 days): No quantal differences
- behavioral evidence of detrimental effects ([8]; 80 mg/kg/day oral, 2 weeks of treatment and 1 week post-dosing): No behavioral evidence of detrimental effects
- weight and hind grip, treated vs control ([8]; 14 daily oral doses of 80 mg/kg, to day 21): no significant differences
- O_REAR (rears during observation period), least squares means (95% confidence interval) ([8]; Study day 3, control 29.17, P=0.4916): 27.23 (13.90-40.57)
- O_REAR (rears during observation period), least squares means (95% confidence interval) ([8]; Study day 7, control 27.97, P=0.1985): 24.33 (11.00-37.67)
- O_REAR (rears during observation period), least squares means (95% confidence interval) ([8]; Study day 14, control 30.27, P=0.0273): 23.93 (10.60-37.27)
- tolerability ([8]; oral, 14 days at 80 mg/kg (cumulative dose 1,120 mg/kg)): well-tolerated
- histopathologic comparison, vehicle control vs BT-11-exposed [9]: No significant differences

Compound: O=C(Nc1cccc(-c2nc3ccccc3[nH]2)c1)c1ccc(C(=O)Nc2cccc(-c3nc4ccccc4[nH]3)c2)cc1 [CID247228, N^1,N^4-bis(3-(1H-benzo[d]imidazo-2-yl)phenyl)terephthalamide, reference compound]
- LANCL2 binding (LANCL2): ligand of LANCL2
- anti-inflammatory activity in mice with colitis (mouse models of colitis; oral): potent oral anti-inflammatory therapeutic
